Measurements as given in ChEMBL document CHEMBL3085685, “In vitro and in vivo antileishmanial and trypanocidal studies of new N-benzene- and N-naphthalenesulfonamide derivatives” (J Med Chem, 2013).
Calls of active or inactive are those of the source. The rule behind the calls is not given here.

How the values were obtained:
Trypanosoma cruzi [1] = assay: Trypanocidal activity against extracellular epimastigote stage of Trypanosoma cruzi CL-B5 assessed as reduction of parasite load after 72 hrs by CPRG-based colorimetric analysis
Trypanosoma cruzi [2] = assay: Trypanocidal activity against intracellular amastigote stage of Trypanosoma cruzi CL-B5 infected in mouse NCTC-929 cells assessed as reduction of parasite load after 7 days by CPRG-based colorimetric analysis; conditions: nctc-929
Leishmania amazonensis [3] = assay: Leishmanicidal activity against extracellular promastigote stage of Leishmania amazonensis MHOM/Br/79/Maria assessed as reduction of parasite load after 48 hrs by resazurin dye-based fluorometric analysis; type: functional, organism-based; conditions: Leishmania amazonensis, MHOM/Br/79/Maria, 48 h; read-out: IC50
Summary of the method: (§1)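 Log-phase promastigotes cultured in Schneider's medium with 20% heat-inactivated FBS at 26 °C, 2.5 × 10^5 per well. DMSO-dissolved compounds added as 2-fold serial dilutions, final DMSO ≤0.2% (v/v), 48 h at 26 °C. Growth read by 2.5 mM resazurin stock, fluorescence 535/590 nm. Triplicate; IC50 by probit analysis.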

Leishmania infantum [4] = assay: Leishmanicidal activity against promastigote stage of Leishmania infantum MCAN/ES/96/BCN150 infected in BALB/c mouse assessed as reduction of parasite burden in spleen at 5 mg/kg, ip qd administered for 5 days measured after 7 days by limiting dilution assay relative to untreated control; type: functional
Summary of the method: (§2)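 BALB/c mice infected intracardially under pentobarbital anaesthesia with 10^7 stationary L. infantum BCN150 promastigotes. From day 21 post-infection, dosed ip once daily for 5 days in 0.1 mL propylene glycol, with an untreated control group. Killed 7 days later; spleen and liver burdens by limiting dilution and expressed as % reduction versus controls.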

Leishmania guyanensis = assay: Leishmanicidal activity against extracellular promastigote stage of Leishmania guyanensis 141/93 assessed as reduction of parasite load after 48 hrs by resazurin dye-based fluorometric analysis; type: functional, organism-based; conditions: Leishmania guyanensis, 141/93, 48 h; read-out: IC50
Summary of the method: as §1

[5] = Selectivity index, ratio of CC50 for mouse J774 cells to IC50 for extracellular promastigote stage of Leishmania amazonensis MHOM/Br/79/Maria; type: functional
Leishmania infantum [6] = assay: Leishmanicidal activity against intracellular amastigote stage of Leishmania infantum MCAN/ES/96/BCN150 infected in mouse J774 cells assessed as reduction of parasite load after 48 hrs by resazurin dye-based fluorometric analysis; type: functional, organism-based; conditions: Leishmania infantum, MCAN/ES/96/BCN150, J774, 48 h; read-out: IC50
Summary of the method: (§3)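 J774 macrophages (5 × 10^4/well) infected with stationary promastigotes at 1:10, 24 h at 33 °C then 24 h at 37 °C, 5% CO2, and washed free of promastigotes. Then 2-fold serial dilutions in triplicate for 48 h at 37 °C. Cells lysed with RPMI with 0.048% HEPES and 0.006% SDS, transformed in Schneider's 3 days at 26 °C, resazurin 3 h, fluorescence 535/590 nm.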

[7] = Selectivity index, ratio of CC50 for mouse J774 cells to IC50 for extracellular promastigote stage of Leishmania braziliensis 2903; type: functional
Leishmania amazonensis [8] = assay: Leishmanicidal activity against intracellular amastigote stage of Leishmania amazonensis MHOM/Br/79/Maria infected in mouse J774 cells assessed as reduction of parasite load after 48 hrs by resazurin dye-based fluorometric analysis; type: functional, organism-based; conditions: Leishmania amazonensis, MHOM/Br/79/Maria, J774, 48 h; read-out: IC50
Summary of the method: as §3

Leishmania braziliensis = assay: Leishmanicidal activity against extracellular promastigote stage of Leishmania braziliensis 2903 assessed as reduction of parasite load after 48 hrs by resazurin dye-based fluorometric analysis; type: functional, organism-based; conditions: Leishmania braziliensis, 2903, 48 h; read-out: IC50
Summary of the method: as §1

Leishmania infantum [9] = assay: Leishmanicidal activity against extracellular promastigote stage of Leishmania infantum MCAN/ES/96/BCN150 assessed as reduction of parasite load after 48 hrs by resazurin dye-based fluorometric analysis; type: functional, organism-based; conditions: Leishmania infantum, MCAN/ES/96/BCN150, 48 h; read-out: IC50
Summary of the method: as §1

Leishmania infantum [10] = assay: Leishmanicidal activity against promastigote stage of Leishmania infantum MCAN/ES/96/BCN150 infected in BALB/c mouse assessed as reduction of parasite burden in liver at 5 mg/kg, ip qd administered for 5 days measured after 7 days by limiting dilution assay relative to untreated control; type: functional
Summary of the method: as §2

[11] = Cytotoxicity against mouse J774 cells assessed as reduction of cell viability after 24 hrs by resazurin dye-based fluorometric analysis
Summary of the method: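 J774 macrophages in RPMI 1640 with 10% heat-inactivated FBS, seeded at 5 × 10^4 cells/well and attached 24 h at 37 °C, 5% CO2. Medium swapped for drug dilutions for 24 h. Then 2.5 mM resazurin stock added for 3 h, fluorescence read at 535 nm excitation / 590 nm emission. Triplicate; CC50 from probit analysis.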

Leishmania infantum [12] = assay: Antileishmanial activity against promastigote stage of Leishmania infantum assessed as alteration in nuclear DNA at IC50 after 48 hrs by propidium iodide staining-based confocal laser scanning microscopic analysis; type: functional, organism-based
Leishmania infantum [13] = assay: Antileishmanial activity against promastigote stage of Leishmania infantum assessed as alteration in kinetoplast DNA at IC50 after 48 hrs by propidium iodide staining-based confocal laser scanning microscopic analysis; type: functional, organism-based
Leishmania infantum [14] = assay: Leishmanicidal activity against promastigote stage of Leishmania infantum MCAN/ES/96/BCN150 infected in BALB/c mouse assessed as reduction of parasite burden in liver at 10 mg/kg, ip qd administered for 5 days measured after 7 days by limiting dilution assay relative to untreated control; type: functional; design: scale not given: the % may be the effect or the level left; conditions: route intraperitoneal
Summary of the method: as §2

Mus musculus [15] = assay: Toxicity in BALB/c mouse infected with promastigote stage of Leishmania infantum MCAN/ES/96/BCN150 assessed as hair loss at 10 mg/kg, ip qd administered for 5 days; type: organism-based; design: dose 10 mg/kg, route intraperitoneal; conditions: in vivo, 120 h
Summary of the method: as §2

Leishmania infantum [16] = assay: Binding affinity to beta-tubulin in promastigote stage of Leishmania infantum assessed as structure disorganization at IC50 after 48 hrs by confocal laser scanning microscopic analysis
[17] = Selectivity index, ratio of CC50 for mouse J774 cells to IC50 for extracellular promastigote stage of Leishmania infantum MCAN/ES/96/BCN150; type: functional
Leishmania infantum [18] = assay: Leishmanicidal activity against promastigote stage of Leishmania infantum MCAN/ES/96/BCN150 infected in BALB/c mouse assessed as reduction of parasite burden in spleen at 10 mg/kg, ip qd administered for 5 days measured after 7 days by limiting dilution assay relative to untreated control; type: functional; design: scale not given: the % may be the effect or the level left; conditions: route intraperitoneal
Summary of the method: as §2

Mus musculus [19] = assay: Toxicity in BALB/c mouse infected with promastigote stage of Leishmania infantum MCAN/ES/96/BCN150 assessed as gross weight loss at 10 mg/kg, ip qd administered for 5 days; type: organism-based; design: dose 10 mg/kg, route intraperitoneal; conditions: in vivo, 120 h
Summary of the method: as §2

[20] = Selectivity index, ratio of CC50 for mouse J774 cells to IC50 for extracellular promastigote stage of Leishmania guyanensis 141/93; type: functional

| Compound | IC50 (Trypanosoma cruzi [1]) | IC50 (Trypanosoma cruzi [2]) | IC50 (Leishmania amazonensis [3]) [µM] | IC50 (Leishmania guyanensis) [µM] | IC50 (Leishmania infantum [6]) [µM] | IC50 (Leishmania amazonensis [8]) [µM] | IC50 (Leishmania braziliensis) [µM] | IC50 (Leishmania infantum [9]) [µM] | CC50 at 24 h [11] [µM] | further results |
| --- | --- | --- | --- | --- | --- | --- | --- | --- | --- | --- |
| Cc1cc2cc(NS(=O)(=O)c3ccccc3)ccc2[nH]1 | Not Active | Not Active | 15.4 | 20.9 | 47.3 | 64.1 | 29 | 23.4 | ≥ 300 | Activity (Leishmania infantum [4]): inactive; Ratio CC50/IC50 [5]: > 16.6; Ratio CC50/IC50 [7]: >8.8; Activity (Leishmania infantum [10]): inactive |
| O=S(=O)(Nc1ccc2[nH]ncc2c1)c1ccccc1 | Not Active | Not Active | 38.7 | 47.9 | 83.2 | 30.8 | 40.3 | 37.3 | ≥ 300 | Activity (Leishmania infantum [12]): inactive; Activity (Leishmania infantum [4]; route intraperitoneal): 55.5%; Activity (Leishmania infantum [13]): inactive; Activity (Leishmania infantum [14]): 97.57%; Activity (Mus musculus [15]): Non-toxic; Activity (Leishmania infantum [16]): Active; Ratio CC50/IC50 [17]: > 6.9; Activity (Leishmania infantum [18]): 96.34%; Activity (Mus musculus [19]): Non-toxic; Activity (Leishmania infantum [10]; route intraperitoneal): 78.9%; Ratio CC50/IC50 [20]: >5.3 |
